Screening results (PubChem)
MT stabilizer – microtubule stabilizers in HeLa cells, primary screen, imaging, high-content imaging; AID 2205, 2009; 200,000 tested, 0.83% active; % tubulin-high responders, % at 10 µM; HeLa tubulin immunostaining HCS, 24 h; share of cells brighter than vehicle mean+2SD;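 active = plate Z-score above 3 for both tubulin-high and condensed-nucleus cell shares, with cell loss under 80%, at 10 µM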;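 note: anti alpha tubulin signal scored within the nucleus-defined area of each cell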
BaF3 tox – parental Ba/F3 cell viability inhibition, counter-screen for JAK2V617F inhibitor project, murine pro-B, CellTiter-Glo luminescence. CellTiter-Glo ATP luminescence. inhibition, % at 5.6 µM. 220,000 tested, 1.1% active;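 active = inhibition above a per-campaign cutoff, the mean inhibition of all tested compounds plus 3 SD, cut at about 27% in these data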;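 note: 0% = DMSO wells and 100% = JAK Inhibitor I control wells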
APP transl inh – inhibitors of APP translation via 5'UTR reporter, primary screen, APP 5'UTR luciferase, SH-SY5Y cells; SH-SY5Y APP 5'UTR-luciferase reporter, luminescence; inhibition, % at 2 µM; 190,000 tested, 0.82% active; AID 1285, 2008;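 active = inhibition above a set limit, derived from the sample mean plus 3 SD, cut at about 45% in these data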
Ba/F3 V617F tox – reduced viability of JAK2V617F-dependent Ba/F3 cells, primary screen, JAK2V617F inhibitor project, cell-based, Ba/F3 EpoR-JAK2V617F, luminescence | ATP luminescence | inhibition, % at 5.6 µM | 220,000 tested, 1.1% active | AID 1446, 2008;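 active = inhibition above the campaign mean plus 3 SD over all tested compounds, cut at about 24% in these data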;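 note: cytokine-independent growth of Ba/F3 cells driven by EpoR plus mutant JAK2; 0% = DMSO-treated cells and 100% = JAK inhibitor I control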
bCat nuc transl – modulators of beta-catenin nuclear translocation, primary screen, imaging, HeLa cells, immunofluorescence, high-content. nuclear translocation activity, % at 5 µM. 190,000 tested, 0.3% active;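 active = nuclear translocation activity above 50% at 5 µM, with a well cell count of 50 or more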;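 note: per-cell ratio of nuclear to cytoplasmic median beta-catenin stain intensity; plate controls were DMSO negative control for no effect and GSK-3 inhibitor IX positive control for full effect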
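Signal – beta-catenin immunofluorescence imaging with DAPI · Test system – human HeLa cell line · Dosing – 5 µM primary single dose, 0.1% DMSO, 0.02–20 µM confirmation series · Measure – % activation, nuclear-to-cytoplasmic median beta-catenin signal ratio per cell · Incubation – 24 h compound exposure at 37°C, 5% CO2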
IEC-6 cytotox – cytotoxicity in IEC-6 intestinal epithelial cells, primary screen, cytotoxicity control for KLF5 inhibitor project, cell-based, luminescence; IEC-6 cytotoxicity, luminescence viability; inhibition, % at 5 µM; 290,000 tested, 0.78% active;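 note: 0% = plate median of test compound wells and 100% = cytotoxic reference compound wells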
IEC-6 tox confirm – cytotoxic compounds in IEC-6 epithelial cells, confirmation, cytotoxicity control, cell-based, luminescence; shares compounds with IEC-6 cytotox; IEC-6 rat intestinal epithelial viability; inhibition, % at 5 µM; 1,900 tested, 63% active; AID 1907, 2009;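 note: 0% = vehicle and 100% = reference cytotoxic drug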
* hit, by the source's call; · = no result given. Only some compounds are listed: those with a hit (about 2.2% of all), similar ones and a draw of the others. Cut-off read from the data, not from the text of the source, unless noted: active = inhibition above about 22%; inactive = the rest.

SMILES	MT stabilizer	BaF3 tox	APP transl inh	Ba/F3 V617F tox	bCat nuc transl	IEC-6 cytotox	IEC-6 tox confirm
CS(=O)(=O)NCc1ccc(C(=O)NC2CCCCC2)cc1	3.0	5.3	-3.0	4.1	·	37.3*	10.7
CC1(NC(=O)Nc2cccc3ccccc23)CCS(=O)(=O)C1 (centres undefined)	·	·	·	·	·	-1.0	·
CC(=O)/C(C#N)=C1\NC(=O)C(Cc2ccccc2C)S1 (centres undefined)	·	9.0	·	3.8	5.8	70.9*	46.6*
c1ccc2nc3c(nc2c1)c1ccccc1n3CCN1CCOCC1	4.6	77.4*	-13.1	84.3*	·	22.6*	10.4
COC(=O)C(=O)C/C(=N/Nc1ncnc2ccccc12)c1ccc(Cl)cc1	·	·	·	·	·	-0.6	·
CC[n+]1c(/C=C/N(C)c2ccccc2)n(-c2ccccc2)c2ccc(-c3nc4ccccc4s3)cc21	·	·	·	·	·	58.5*	11.9
COc1ccc(-c2cc(=Nc3c(C)n(C)n(-c4ccccc4)c3=O)c3ccccc3o2)cc1	5.7	7.6	-56.7	6.8	1.7	13.4	·
COc1ccc(C(=O)/C(=C\c2ccco2)N2C=CC=CC2=C(C#N)C#N)cc1	11.7	100.0*	84.3*	98.6*	-1.0	82.7*	62.0*
COc1ccc(-[n+]2c(C)cc(/C=C3\Sc4ccccc4N3C)cc2C)cc1	24.0	96.9*	82.9*	100.7*	12.2	31.9*	65.3*
COc1cc(F)c(S(=O)(=O)N2CCOc3ccccc32)cc1OC	·	·	·	·	·	8.5	·
COc1ccc(CN(C)c2ncnc3sccc23)c(OC)c1OC	·	·	·	·	·	23.0*	9.8
CCc1ccc(CNC(=O)Cc2ccc(NC(=O)C3=C(C)OCCS3)cc2)cc1	·	·	·	·	·	77.8*	53.0*
O=C(Nc1nc2c(s1)CCCC2)C1CCCN1C(=O)c1cccs1 (centres undefined)	2.6	3.3	6.0	2.7	-6.5	-2.7	·
O=C(Cc1ccsc1)Nc1ccc(S(=O)(=O)C(F)F)cc1	6.2	1.5	-0.9	-5.9	-2.0	0.1	·
Cc1nc2ccc(NC(=O)c3ccc(Cl)c(S(=O)(=O)N(C)c4ccccc4)c3)cc2s1	3.1	0.4	-6.4	-0.5	-2.6	8.6	·
O=C(O)/C=C/c1ccc(-n2ccnc2)cc1	·	-1.8	·	0.9	1.5	3.7	·
COc1cc(/C=N/Nc2nc3ccccc3[nH]2)ccc1O	4.6	5.2	-17.3	-4.1	2.5	8.9	·
CCOc1cc(NC(=S)NC)c(OCC)cc1NC(=O)c1ccc(OC)cc1	2.7	6.1	-1.3	1.0	2.0	2.3	·
CC(C)(C)c1ccc(Cn2nc(CC(=O)O)c3ccccc3c2=O)cc1	4.4	3.5	2.4	1.0	0.4	2.7	·
COc1ccc(NS(=O)(=O)c2cc(N/C(=N\S(=O)(=O)c3ccccc3)c3ccc(F)cc3)ccc2Cl)cc1	12.4*	60.6*	7.1	63.9*	·	38.7*	0.0
CCOC(=O)Nc1ccc(C(=O)/C=C/c2ccccc2)cc1	·	-1.1	·	-2.5	-0.1	-6.0	·
CC(=O)Nc1ccc2[nH]c(C)cc(=O)c2c1	1.5	2.9	10.7	-1.7	·	1.0	·
Cc1cccc(NS(=O)(=O)c2cn(C)c(=O)n(C)c2=O)c1C	·	·	·	·	·	-0.6	·
Cc1ccccc1N(C(=O)CNC(=O)c1ccco1)C(C(=O)NC1CCCC1)c1ccncc1 (centres undefined)	·	·	·	·	·	-0.2	·
CCS(=O)(=O)N1Cc2ccccc2CC1C(=O)N(C)Cc1ccc(OC)c(F)c1 (centres undefined)	·	·	·	·	·	4.1	·
SMILES	MT stabilizer	BaF3 tox	APP transl inh	Ba/F3 V617F tox	bCat nuc transl	IEC-6 cytotox	IEC-6 tox confirm
COc1c(Cl)cc(Cl)cc1/C=N/NC(=O)c1nnn(-c2nonc2N)c1CN1CCC(C)CC1	·	·	·	·	·	-2.3	·
CCOC(=O)c1c(NC(=O)CSc2nc3cc(Cl)ccc3c(=O)n2Cc2ccco2)sc(C(=O)N(C)C)c1C	3.2	6.8	8.2	1.9	2.3	-1.6	·
CCOc1ccc(-c2cc(C(=O)N/N=C(\C)c3cccnc3)c3ccccc3n2)cc1	·	·	·	·	·	36.2*	10.7
CCOc1ccc(/C=C/c2nc(C#N)c(NCCCOC)o2)cc1	·	·	·	·	·	74.2*	61.0*
C=CCn1c(SCc2c(C)noc2C)nc2ccccc2c1=O	27.3*	71.7*	94.5*	71.1*	·	82.7*	56.5*
COc1ccc2nc(SCC(=O)NC3CCCCC3)[nH]c2c1	·	·	·	·	·	2.8	·
Cc1cc(C)c(C(=O)/C=C/c2cccc3ccccc23)c(=O)[nH]1	13.8	0.5	·	-3.3	5.3	5.9	·
CCC1=Nc2cc(C(=O)NCCN3CCCC3)ccc2Sc2ccccc21	·	·	·	·	·	-1.1	·
CC(C)NC(=O)NC(=O)COc1cccc2c1OC(C)(C)C2	2.9	2.5	-5.3	-0.4	-6.5	-0.5	·
CCSc1nsc(NC(=O)Nc2cccc(F)c2)n1	·	·	·	·	·	46.5*	31.7*
Cc1ccc(C(=O)COC(=O)c2cc(=O)[nH]c3ccccc23)cc1C	1.4	6.4	20.6	-2.3	-1.4	-0.9	·
O=C(N/N=C/c1cccnc1)c1cc(-c2ccc(Br)cc2)nc2ccccc12	·	·	·	·	·	25.7*	20.8
COc1cc(CN(C(=O)c2ccco2)C2CCS(=O)(=O)C2)cc(OC)c1OC (centres undefined)	·	·	·	·	·	3.6	·
Cc1ccc(NS(=O)(=O)c2c(C)[nH]c(C)c2C(=O)N2CCCCC2)cc1F	·	·	·	·	·	2.7	·
COc1ccc(O)c(/C=N/NC(=S)NCCc2ccccc2)c1	·	·	·	·	·	11.1	·
Cc1ccc(N(C)S(=O)(=O)c2ccc(-c3cc(C)no3)s2)cc1	·	·	·	·	·	41.3*	4.8
Cn1cc([N+](=O)[O-])c(C(=O)Nc2ccc(C(=O)N3CCCCC3)cc2)n1	5.6	13.7	20.9	5.6	13.4	-0.1	·
CN(C)c1nc(=NCc2ccco2)ss1	·	7.6	·	12.4	0.1	97.3*	30.5*
CCCCC(=O)NC(c1ccc(N(C)C)cc1)c1ccc2cccnc2c1O (centres undefined)	·	·	·	·	·	62.2*	85.9*
Cc1ccc(OCC(=O)Nc2ccon2)c([N+](=O)[O-])c1	·	·	·	·	·	6.6	·
O=C(Nc1nc2cc3c(cc2s1)OCO3)c1ccco1	·	-6.1	·	4.6	-0.7	-2.4	·
O=C1NC(=S)S/C1=C/c1ccc(N2CCOCC2)o1	11.8	7.0	12.8	-1.4	-0.3	-12.5	·
